According to ChEMBL document CHEMBL3603779, “Identification and Optimization of Benzimidazole Sulfonamides as Orally Bioavailable Sphingosine 1-Phosphate Receptor 1 Antagonists with in Vivo Activity” (J Med Chem, 2015):
In brackets after ≈: the same amount, converted by molar mass. Activity calls are given as the source filed them. The rule behind the calls is not given here.

Columns and labels:
Cytochrome P450 3A5 [1] = target: T1, Cytochrome P450 3A5 (Homo sapiens, UniProt P20815); experiment: Induction of CYP3A5 activation in human hepatocytes at 10 uM incubated for 48 hrs using testosterone substrate relative to rifampicin; format: ADME, cell-based, Hepatocyte
T1 sequence (P20815 whole entry): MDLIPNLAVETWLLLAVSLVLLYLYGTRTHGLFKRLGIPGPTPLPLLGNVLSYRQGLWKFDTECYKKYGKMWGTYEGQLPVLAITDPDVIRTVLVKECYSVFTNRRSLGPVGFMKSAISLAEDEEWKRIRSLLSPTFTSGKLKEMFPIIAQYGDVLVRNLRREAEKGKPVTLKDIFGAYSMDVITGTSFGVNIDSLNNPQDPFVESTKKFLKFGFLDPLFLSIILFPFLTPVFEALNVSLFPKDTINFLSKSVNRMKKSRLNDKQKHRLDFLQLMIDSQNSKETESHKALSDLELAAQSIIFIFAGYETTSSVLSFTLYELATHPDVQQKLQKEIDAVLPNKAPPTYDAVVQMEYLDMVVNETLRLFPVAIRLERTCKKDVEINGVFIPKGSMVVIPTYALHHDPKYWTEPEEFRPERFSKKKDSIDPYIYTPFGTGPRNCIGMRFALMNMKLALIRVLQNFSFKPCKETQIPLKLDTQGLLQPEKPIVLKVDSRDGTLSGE
Method in brief: (§1)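 Human hepatocyte CYP3A induction, testosterone probe with 6-β-hydroxytestosterone as marker; activity expressed as % of the rifampicin response; hepatocytes from two donors tested.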

[2] = Unbound fraction in mouse plasma at 10 uM by LCMS/MS detection based equilibrium dialysis method; format: ADME, cell-free
[3] = Unbound fraction in dog plasma at 10 uM by LCMS/MS detection based equilibrium dialysis method; format: ADME, cell-free, Canis lupus familiaris
Cytochrome P450 2C19 = Cytochrome P450 2C19 (Homo sapiens, UniProt P33261); experiment: Inhibition of CYP2C19 in human liver microsomes incubated for 5 mins in presence of NADPH and specific substrates by LC/MS/MS method; format: ADME
Sequence of Cytochrome P450 2C19 (P33261 whole entry): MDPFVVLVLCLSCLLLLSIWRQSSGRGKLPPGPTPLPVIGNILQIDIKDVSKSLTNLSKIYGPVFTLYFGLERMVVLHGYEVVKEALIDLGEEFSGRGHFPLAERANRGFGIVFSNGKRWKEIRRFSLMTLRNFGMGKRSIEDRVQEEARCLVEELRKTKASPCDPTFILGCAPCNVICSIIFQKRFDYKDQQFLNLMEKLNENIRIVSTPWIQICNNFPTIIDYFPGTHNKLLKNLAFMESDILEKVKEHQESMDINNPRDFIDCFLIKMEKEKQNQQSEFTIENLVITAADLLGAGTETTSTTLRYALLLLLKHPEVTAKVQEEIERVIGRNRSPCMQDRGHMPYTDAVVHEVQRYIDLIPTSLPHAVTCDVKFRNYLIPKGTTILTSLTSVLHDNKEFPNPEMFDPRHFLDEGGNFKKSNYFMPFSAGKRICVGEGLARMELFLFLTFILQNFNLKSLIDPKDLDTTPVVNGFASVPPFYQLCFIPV

Cytochrome P450 2C9 = Cytochrome P450 2C9 (Homo sapiens, UniProt P11712); experiment: Inhibition of CYP2C9 in human liver microsomes incubated for 5 mins in presence of NADPH and specific substrates by LC/MS/MS method; format: ADME
Sequence of Cytochrome P450 2C9 (P11712 whole entry): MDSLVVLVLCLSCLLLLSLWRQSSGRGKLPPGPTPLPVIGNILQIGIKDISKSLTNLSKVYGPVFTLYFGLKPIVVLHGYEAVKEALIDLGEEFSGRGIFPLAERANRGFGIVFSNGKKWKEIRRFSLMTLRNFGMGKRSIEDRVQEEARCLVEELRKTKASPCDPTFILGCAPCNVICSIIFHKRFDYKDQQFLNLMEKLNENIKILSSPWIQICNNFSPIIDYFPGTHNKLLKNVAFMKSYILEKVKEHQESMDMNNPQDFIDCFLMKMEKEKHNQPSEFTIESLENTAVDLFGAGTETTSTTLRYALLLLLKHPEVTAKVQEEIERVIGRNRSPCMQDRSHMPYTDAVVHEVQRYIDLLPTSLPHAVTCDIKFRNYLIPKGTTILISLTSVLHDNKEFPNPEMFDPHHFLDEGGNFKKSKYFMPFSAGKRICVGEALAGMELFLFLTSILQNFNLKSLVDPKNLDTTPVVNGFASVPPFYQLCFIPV

[4] = Intrinsic clearance in human hepatocytes assessed per 10^6 cells at 1 uM after 0.5 to 120 mins by LCMS/MS method; format: ADME, cell-based, Hepatocyte; conditions: read-out: CLH
[5] = target: T2, Nuclear receptor subfamily 1 group I member 2 (Homo sapiens, UniProt O75469); experiment: Activation of human PXR expressed in human HepG2 cells co-expressing CYP3A4 assessed as CYP3A4 activation at 10 uM by luciferase reporter gene assay relative to rifampicin; format: ADME, cell-based; conditions: hepg2, 10 µM
T2 sequence (O75469 whole entry): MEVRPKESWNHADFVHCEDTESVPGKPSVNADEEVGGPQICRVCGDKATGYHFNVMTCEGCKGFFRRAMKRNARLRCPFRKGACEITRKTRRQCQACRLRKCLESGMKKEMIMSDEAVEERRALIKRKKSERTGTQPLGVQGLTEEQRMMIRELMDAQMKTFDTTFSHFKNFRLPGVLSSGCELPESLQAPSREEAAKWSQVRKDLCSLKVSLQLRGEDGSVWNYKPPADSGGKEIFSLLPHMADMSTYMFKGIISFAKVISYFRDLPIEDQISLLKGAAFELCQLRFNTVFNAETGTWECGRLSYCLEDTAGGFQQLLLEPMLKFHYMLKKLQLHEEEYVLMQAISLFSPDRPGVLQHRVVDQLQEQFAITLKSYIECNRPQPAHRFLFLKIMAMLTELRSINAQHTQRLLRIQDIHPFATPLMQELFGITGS
Method in brief: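 Single-concentration PXR reporter gene screen, compound at 10 μM; activation expressed as a percentage of the response to rifampicin, also at 10 μM.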

[6] = Aqueous equilibrium solubility in pH 7.4 phosphate buffer incubated for 24 hrs by HPLC-UV and MS method; format: physicochemical
[7] = Cmax in Han Wistar rat at 10 mg/kg, po by LCMS/MS method; format: ADME, organism-based; design: dose 10 mg/kg, route oral; conditions: in vivo
[8] = Unbound fraction in human plasma at 10 uM by LCMS/MS detection based equilibrium dialysis method; format: ADME, cell-free
[9] = target: Sphingosine 1-phosphate receptor 1 (Homo sapiens, UniProt P21453); experiment: Antagonist activity against human S1P1 receptor expressed in human U2OS cells co-expressing GFP assessed as inhibition of S1P-induced receptor translocation; format: cell-based
Sequence of Sphingosine 1-phosphate receptor 1 (P21453 whole entry): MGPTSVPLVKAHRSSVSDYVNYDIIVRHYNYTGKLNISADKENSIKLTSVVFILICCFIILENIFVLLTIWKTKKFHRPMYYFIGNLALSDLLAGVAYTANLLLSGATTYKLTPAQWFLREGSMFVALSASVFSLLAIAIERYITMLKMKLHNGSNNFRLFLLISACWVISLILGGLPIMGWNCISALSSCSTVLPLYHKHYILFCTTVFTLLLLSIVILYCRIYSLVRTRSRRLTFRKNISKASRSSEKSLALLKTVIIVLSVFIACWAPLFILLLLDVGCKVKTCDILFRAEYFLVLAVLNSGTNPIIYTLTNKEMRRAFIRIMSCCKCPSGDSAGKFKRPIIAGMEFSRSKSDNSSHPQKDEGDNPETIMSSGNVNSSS
Method in brief: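 Cellular S1P1 translocation (internalization) assay with antagonist; EC50 reported as mean of at least three separate determinations ± standard deviation.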

[10] = Unbound fraction in rat plasma at 10 uM by LCMS/MS detection based equilibrium dialysis method; format: ADME, cell-free
[11] = Intrinsic clearance in mouse hepatocytes assessed per 10^6 cells at 1 uM after 0.5 to 120 mins by LCMS/MS method; format: ADME, cell-based, Hepatocyte; conditions: read-out: CLH
[12] = Oral bioavailability in Han Wistar rat at 10 mg/kg by LCMS/MS method; format: ADME, organism-based; conditions: in vivo
Mus musculus = experiment: Inhibition of FGF-S1P-stimulated angiogenesis in 129s1/SvImJ mouse assessed as reduction in hemoglobin level at 10 mg/kg, po administered once-daily for 4 days by spectrophotometry based matrigel plug angiogenesis assay; format: functional, organism-based
Method in brief: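 Matrigel (0.5 mL) with 2 µg/mL β-FGF and 1 µM S1P injected subcutaneously in the ventral region of female 129s1/SvImJ mice. Oral dosing at 10 mg/kg once daily on days 5-8 post-implant (5 per cohort); vehicle 0.5% HPMC, 0.1% Tween 80. Controls also include Matrigel without factors. Hemoglobin per gram of plug gel quantified.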

[13] = Lipophilicity, log D of the compound at pH 7.4; format: physicochemical; conditions: buffer
Cytochrome P450 2D6 = Cytochrome P450 2D6 (Homo sapiens, UniProt P10635); experiment: Inhibition of CYP2D6 in human liver microsomes incubated for 5 mins in presence of NADPH and specific substrates by LC/MS/MS method; format: ADME
Sequence of Cytochrome P450 2D6 (P10635 whole entry): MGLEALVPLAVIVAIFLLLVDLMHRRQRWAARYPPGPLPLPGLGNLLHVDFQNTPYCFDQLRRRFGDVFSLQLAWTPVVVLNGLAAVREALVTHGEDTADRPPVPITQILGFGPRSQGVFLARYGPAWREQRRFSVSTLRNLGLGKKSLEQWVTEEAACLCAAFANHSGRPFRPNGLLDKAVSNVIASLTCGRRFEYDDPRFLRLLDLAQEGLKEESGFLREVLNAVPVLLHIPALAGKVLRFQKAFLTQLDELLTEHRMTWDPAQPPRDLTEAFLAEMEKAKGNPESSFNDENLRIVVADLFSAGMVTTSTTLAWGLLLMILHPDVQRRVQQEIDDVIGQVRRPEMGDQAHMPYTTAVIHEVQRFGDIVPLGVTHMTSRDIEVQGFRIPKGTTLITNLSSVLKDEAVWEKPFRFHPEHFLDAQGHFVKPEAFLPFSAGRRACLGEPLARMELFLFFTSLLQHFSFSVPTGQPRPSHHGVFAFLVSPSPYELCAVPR

[14] = Intrinsic clearance in rat hepatocytes assessed per 10^6 cells at 1 uM after 0.5 to 120 mins by LCMS/MS method; format: ADME, cell-based, Hepatocyte; conditions: read-out: CLH
Cytochrome P450 3A4 [15] = target: T3, Cytochrome P450 3A4 (Homo sapiens, UniProt P08684); experiment: Inhibition of CYP3A4 in human liver microsomes incubated for 5 mins in presence of NADPH and specific substrates by LC/MS/MS method; format: ADME
T3 sequence (P08684 whole entry): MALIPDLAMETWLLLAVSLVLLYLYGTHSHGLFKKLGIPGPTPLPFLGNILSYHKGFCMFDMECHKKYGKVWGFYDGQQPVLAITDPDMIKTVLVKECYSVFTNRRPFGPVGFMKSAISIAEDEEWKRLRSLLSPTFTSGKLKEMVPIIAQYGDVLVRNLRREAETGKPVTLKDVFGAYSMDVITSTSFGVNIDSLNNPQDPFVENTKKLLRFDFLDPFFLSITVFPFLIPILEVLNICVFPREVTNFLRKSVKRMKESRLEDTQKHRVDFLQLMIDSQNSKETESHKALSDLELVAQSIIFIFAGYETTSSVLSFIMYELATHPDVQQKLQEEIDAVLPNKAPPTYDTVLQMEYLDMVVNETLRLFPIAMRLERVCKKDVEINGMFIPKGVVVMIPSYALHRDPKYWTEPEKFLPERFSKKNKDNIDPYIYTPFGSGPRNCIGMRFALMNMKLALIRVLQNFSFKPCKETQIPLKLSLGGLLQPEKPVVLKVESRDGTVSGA

Cytochrome P450 3A5 [16] = target: T1, Cytochrome P450 3A5; experiment: Inhibition of CYP3A5 in human liver microsomes incubated for 5 mins in presence of NADPH and specific substrates by LC/MS/MS method; format: ADME
[17] = Volume of distribution at steady state in beagle dog at 2.5 mg/kg, iv; format: ADME, organism-based, Canis lupus familiaris; conditions: in vivo, read-out: Vdss
Cytochrome P450 3A4 [18] = target: T3, Cytochrome P450 3A4; experiment: Induction of CYP3A4 activation in human hepatocytes at 10 uM incubated for 48 hrs using testosterone substrate relative to rifampicin; format: ADME, cell-based, Hepatocyte; method in brief: as §1
[19] = Intrinsic clearance in dog hepatocytes assessed per 10^6 cells at 1 uM after 0.5 to 120 mins by LCMS/MS method; format: ADME, cell-based, Canis lupus familiaris, Hepatocyte; conditions: read-out: CLH
[20] = Volume of distribution at steady state in Han Wistar rat at 3 mg/kg, iv by LCMS/MS method; format: ADME, organism-based; conditions: in vivo, read-out: Vdss
Cytochrome P450 1A2 = target: T4, Cytochrome P450 1A2 (Homo sapiens, UniProt P05177); experiment: Inhibition of CYP1A2 in human liver microsomes incubated for 5 mins in presence of NADPH and specific substrates by LC/MS/MS method; format: ADME
T4 sequence (P05177 whole entry): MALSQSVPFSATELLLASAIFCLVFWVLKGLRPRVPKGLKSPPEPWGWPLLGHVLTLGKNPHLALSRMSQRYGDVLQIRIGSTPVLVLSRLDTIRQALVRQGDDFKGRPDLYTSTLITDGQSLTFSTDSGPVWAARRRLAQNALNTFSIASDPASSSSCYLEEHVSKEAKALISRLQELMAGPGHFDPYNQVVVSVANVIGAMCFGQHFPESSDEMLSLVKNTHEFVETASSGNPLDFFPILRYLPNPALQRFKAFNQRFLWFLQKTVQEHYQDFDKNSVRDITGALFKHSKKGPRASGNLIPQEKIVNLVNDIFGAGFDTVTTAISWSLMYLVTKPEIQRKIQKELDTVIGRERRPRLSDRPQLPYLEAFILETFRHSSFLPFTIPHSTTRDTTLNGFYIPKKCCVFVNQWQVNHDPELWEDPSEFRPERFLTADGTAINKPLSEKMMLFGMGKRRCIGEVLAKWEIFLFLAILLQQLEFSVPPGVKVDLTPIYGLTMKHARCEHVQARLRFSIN

CCn1c([C@@H](C)NS(=O)(=O)c2ccc(C#N)nc2)nc2cnc(C(F)(F)F)cc21
Activity (Cytochrome P450 3A5 [1]): < 40% | fraction unbound at 10 µM [2]: 0.53 | fraction unbound at 10 µM [3]: 0.36 | IC50 (Cytochrome P450 2C19): > 20 µM | IC50 (Cytochrome P450 2C9): > 20 µM | hepatocyte CLint at 1 µM [4]: 1.2 µL/min/1e6 cells | Activity [5]: 15% | solubility thermodynamic at 24 h [6]: 765 µM (≈ 325 µg/mL) | Cmax [7]: 13.3 µM | fraction unbound at 10 µM [8]: 0.24 | EC50 [9]: 0.007 µM | fraction unbound at 10 µM [10]: 0.32 | hepatocyte CLint at 1 µM [11]: 0.3 µL/min/1e6 cells | bioavailability [12]: 87% | inhibition (Mus musculus): Active | logD [13]: 1.3 | IC50 (Cytochrome P450 2D6): > 20 µM | hepatocyte CLint at 1 µM [14]: 2.1 µL/min/1e6 cells | IC50 (Cytochrome P450 3A4 [15]): > 20 µM | IC50 (Cytochrome P450 3A5 [16]): > 20 µM | Vd [17]: 0.6 L/kg | Activity (Cytochrome P450 3A4 [18]): < 40% | hepatocyte CLint at 1 µM [19]: 2.4 µL/min/1e6 cells | Vd [20]: 1.2 L/kg | IC50 (Cytochrome P450 1A2): > 20 µM

CCn1c([C@@H](C)NS(=O)(=O)c2ccc(C#N)nc2)nc2cnc(C3CC3)cc21
Activity (Cytochrome P450 3A5 [1]): < 40% | fraction unbound at 10 µM [2]: 0.41 | fraction unbound at 10 µM [3]: 0.5 | IC50 (Cytochrome P450 2C19): > 20 µM | IC50 (Cytochrome P450 2C9): > 20 µM | hepatocyte CLint at 1 µM [4]: 0.2 µL/min/1e6 cells | Activity [5]: 20% | solubility thermodynamic at 24 h [6]: > 1000 µM | Cmax [7]: 21.7 µM | fraction unbound at 10 µM [8]: 0.19 | EC50 [9]: 0.004 µM | fraction unbound at 10 µM [10]: 0.18 | hepatocyte CLint at 1 µM [11]: 2.5 µL/min/1e6 cells | bioavailability [12]: 93% | inhibition (Mus musculus): Active | logD [13]: 1.6 | IC50 (Cytochrome P450 2D6): > 20 µM | hepatocyte CLint at 1 µM [14]: 3.9 µL/min/1e6 cells | IC50 (Cytochrome P450 3A4 [15]): > 20 µM | IC50 (Cytochrome P450 3A5 [16]): > 20 µM | Activity (Cytochrome P450 3A4 [18]): < 40% | hepatocyte CLint at 1 µM [19]: 1.7 µL/min/1e6 cells | IC50 (Cytochrome P450 1A2): > 20 µM
